We go through one compound from ChEMBL document CHEMBL4219251, “Synthesis and biological evaluation of 2,4-disubstituted phthalazinones as Aurora kinase inhibitors” (Bioorg Med Chem, 2018).

Experiment [1] has as its system HeLa. The experiment can be described thus: Cell cycle arrest in human HeLa cells assessed as accumulation at S phase at 2 uM after 24 hrs by propidium iodide staining based FACS analysis (reference value: 24.72%). Type of experiment: functional. A digest of the protocol: (§1)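 HeLa cells exposed 24 h to 0, 0.5, 2.0 or 5.0 μM. (1–5)×10^5 cells harvested, washed twice in PBS, fixed overnight or longer in 75% ice-cold ethanol, then washed three times in PBS. DNA stained 15 min in darkness with 1% Triton X-100, 0.01% RNase, 0.05% PI. Phase distribution measured by flow cytometry.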

Experiment [2] has as its system LoVo. The experiment can be described thus: Antiproliferative activity against human LoVo cells after 72 hrs by MTT assay. To be noted: Homo sapiens, LoVo, 72 h. Type of experiment: functional, cell-based. Summed up:
(§2)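 Cells kept in RPMI-1640 with 10% FBS at 37 °C, 5% CO2. Seeded at 5×10^3 cells/well and grown 24 h, then exposed 72 h at 37 °C to five concentrations (0.01, 0.1, 1, 10, 100 μM) in medium. MTT added for 4 h, formazan dissolved in DMSO, absorbance read at 490 nm. IC50 taken from a log plot of percent of control vs concentration; means ± SD of triplicate experiments.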

The target in experiment [3] is T1, Aurora kinase B (Homo sapiens, UniProt Q96GD4). The experiment is described as follows: Inhibition of Aurora B (unknown origin) using kemptide as substrate after 30 mins by kinase-Glo luminescence method. Summed up:
(§3)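 Luminescent kinase assay. Reaction buffer: 40 mM Tris pH 7.4, 10 mM MgCl2, 1 mM DTT, 0.1 mg/ml BSA, 10 μM ATP, 0.2 μg/ml kinase, 100 μM Kemptide. Compounds tested at 0.1, 1, 10, 100 and 1000 nM (diluted in PBS). Reactions ran 30 min at 37 °C, signal read by Kinase-Glo luminescence, IC50 fitted from the curves.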

Experiment [4] relates to HeLa. The experiment can be described thus: Cell cycle arrest in human HeLa cells assessed as accumulation at G1 phase at 0.5 uM after 24 hrs by propidium iodide staining based FACS analysis (reference value: 65.66%). Type of experiment: functional. A digest of the protocol:
as §1

For experiment [5], the system named is HeLa. The experiment can be described thus: Cell cycle arrest in human HeLa cells assessed as accumulation at G2/M phase at 5 uM after 24 hrs by propidium iodide staining based FACS analysis (reference value: 9.63%). In kind it is functional.
The subject of experiment [6] is HCT-116. The experiment is described as follows: Antiproliferative activity against human HCT116 cells after 72 hrs by MTT assay. Type of experiment: functional, cell-based. To be noted: Homo sapiens, HCT-116, 72 h. A digest of the protocol: as §2
Experiment [7] has as its system HeLa. The experiment can be described thus: Cell cycle arrest in human HeLa cells assessed as accumulation at S phase at 0.5 uM after 24 hrs by propidium iodide staining based FACS analysis (reference value: 24.72%). Type of experiment: functional. Summed up: as §1
The subject of experiment [8] is HeLa. The experiment is described as follows: Cell cycle arrest in human HeLa cells assessed as accumulation at G2/M phase after 24 hrs by propidium iodide staining based FACS analysis. Type of experiment: functional. Summed up: as §1
In experiment [9] the target is T2, Aurora kinase A (Homo sapiens) (UniProt O14965).
T2 sequence (whole entry): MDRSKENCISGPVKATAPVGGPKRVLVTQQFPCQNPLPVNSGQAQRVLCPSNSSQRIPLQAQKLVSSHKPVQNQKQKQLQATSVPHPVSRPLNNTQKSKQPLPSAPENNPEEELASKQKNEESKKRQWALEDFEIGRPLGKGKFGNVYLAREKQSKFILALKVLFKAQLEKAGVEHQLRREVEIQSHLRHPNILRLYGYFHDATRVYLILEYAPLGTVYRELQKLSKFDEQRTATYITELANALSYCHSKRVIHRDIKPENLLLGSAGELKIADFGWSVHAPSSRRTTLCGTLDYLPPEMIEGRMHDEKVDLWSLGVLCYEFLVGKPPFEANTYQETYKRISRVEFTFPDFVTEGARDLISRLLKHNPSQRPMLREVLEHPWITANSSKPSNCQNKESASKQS
The experiment can be described thus: Inhibition of Aurora A phosphorylation at Thr288 residue in human HeLa cells after 6 hrs by Western blot method. Type of experiment: cell-based. A digest of the protocol: (§4)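 HeLa cells treated 6 h at 0, 0.5, 2.5 or 5.0 μM. Lysates (20–30 μg) resolved on 12% SDS-PAGE and blotted to PVDF. Probed overnight at 4 °C with antibodies to phospho-AurA Thr288, phospho-AurB Thr232 and total AurA/AurB. β-actin used as loading control. Values are mean ± SD versus control.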

Experiment [10] has as its system A549. The experiment is described as follows: Antiproliferative activity against human A549 cells after 72 hrs by MTT assay. To be noted: Homo sapiens, A549, 72 h. Type of experiment: functional, cell-based. A digest of the protocol: as §2
Experiment [11] concerns the target T1, Aurora kinase B. The experiment is described as follows: Inhibition of Aurora B phosphorylation at Thr232 residue in human HeLa cells after 6 hrs by Western blot method. In kind it is cell-based. A digest of the protocol: as §4
Experiment [12] deals with HeLa. The experiment can be described thus: Cell cycle arrest in human HeLa cells assessed as accumulation at G1 phase at 5 uM after 24 hrs by propidium iodide staining based FACS analysis (reference value: 65.66%). In kind it is functional.
Experiment [13] addresses T3, Aurora kinase A (Homo sapiens, UniProt O14965).
T3 sequence (O14965 whole entry): T2 sequence (whole entry)
The experiment is described as follows: Inhibition of Aurora A (unknown origin) using kemptide as substrate after 30 mins by kinase-Glo luminescence method. Summed up:
as §3

Experiment [14] deals with HeLa. The experiment can be described thus: Cell cycle arrest in human HeLa cells assessed as accumulation at G2/M phase at 2 uM after 24 hrs by propidium iodide staining based FACS analysis (reference value: 9.63%). In kind it is functional. A digest of the protocol:
as §1

The test system of experiment [15] is HeLa. The experiment can be described thus: Antiproliferative activity against human HeLa cells after 72 hrs by MTT assay. In kind it is functional, cell-based. The following applies: Homo sapiens, HeLa, 72 h. A digest of the protocol: as §2
Experiment [16] relates to HepG2. The experiment is described as follows: Antiproliferative activity against human HepG2 cells after 72 hrs by MTT assay. In kind it is functional, cell-based. To be noted: Homo sapiens, HepG2, 72 h. A digest of the protocol:
as §2

Experiment [17] deals with T2, Aurora kinase A (Homo sapiens). The experiment is described as follows: Inhibition of Aurora A phosphorylation at Thr288 residue in human HeLa cells at 5 uM after 6 hrs by Western blot method. Type of experiment: cell-based. A digest of the protocol:
as §4

Experiment [18] concerns HeLa. The experiment is described as follows: Cell cycle arrest in human HeLa cells assessed as accumulation at G2/M phase at 0.5 uM after 24 hrs by propidium iodide staining based FACS analysis (reference value: 9.63%). In kind it is functional. Summed up: as §1
The subject of experiment [19] is HeLa. The experiment can be described thus: Downregulation of Cdc2 protein level in human HeLa cells after 24 hrs by Western blot method. In kind it is functional, cell-based. Summed up: (§5)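 HeLa cells treated 24 h at 0, 0.5, 2.0 or 5.0 μM, or with VX-680 at 5.0 μM. Lysed in Tris-HCl pH 7.5/NP-40/SDS buffer with protease inhibitors, 20–30 μg protein run on 12% SDS-PAGE, transferred to PVDF, probed overnight at 4 °C with anti-cyclinB1 and anti-cdc2. β-actin served as loading control. Values are mean ± SD.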

Experiment [20] relates to HeLa. The experiment can be described thus: Downregulation of Cyclin-B1 protein level in human HeLa cells after 24 hrs by Western blot method. In kind it is functional, cell-based. A digest of the protocol:
as §5

In experiment [21] the test system is HeLa. The experiment is described as follows: Cell cycle arrest in human HeLa cells assessed as accumulation at S phase at 5 uM after 24 hrs by propidium iodide staining based FACS analysis (reference value: 24.72%). In kind it is functional.
Experiment [22] has as its system HeLa. The experiment is described as follows: Cell cycle arrest in human HeLa cells assessed as accumulation at G1 phase at 2 uM after 24 hrs by propidium iodide staining based FACS analysis (reference value: 65.66%). Type of experiment: functional. Summed up:
as §1

Experiment [23] has as its target T1, Aurora kinase B. The experiment is described as follows: Inhibition of Aurora B phosphorylation at Thr232 residue in human HeLa cells at 5 uM after 6 hrs by Western blot method. In kind it is cell-based. Summed up:
as §4

Molecules are shown by their SMILES. Active and inactive are the calls of the source. The rule behind the calls is not given here.

T1 sequence (Q96GD4 whole entry): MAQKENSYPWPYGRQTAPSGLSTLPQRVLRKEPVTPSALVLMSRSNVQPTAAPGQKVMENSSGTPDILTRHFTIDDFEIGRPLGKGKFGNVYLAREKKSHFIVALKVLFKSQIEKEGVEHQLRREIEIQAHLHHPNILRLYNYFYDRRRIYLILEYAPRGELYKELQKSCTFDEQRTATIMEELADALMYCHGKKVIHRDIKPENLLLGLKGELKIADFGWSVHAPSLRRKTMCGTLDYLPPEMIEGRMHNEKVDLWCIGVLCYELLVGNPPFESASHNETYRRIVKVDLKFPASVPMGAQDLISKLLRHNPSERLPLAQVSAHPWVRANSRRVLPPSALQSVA

As for `Cn1cc(-c2nn(Cc3ccc(C(=O)NC4CCCCC4)cc3)c(=O)c3ccccc23)cn1`, the Activity in [1] was 12.83%; in experiment [4], 34.87%; in experiment [5], 87.17%; in [7], 30.47%; in [8] it was “Dose-dependent effect”; in experiment [12] it was 7.34%. For the same compound, the Activity in experiment [14] was 81.19%; in experiment [18], 34.66%; in experiment [19], “Dose-dependent effect”; in [20], “Dose-dependent effect”; in [21], 5.48%; in [22] it was 5.98%. Further, the concentration for half-maximal inhibition (IC50) worked out at 2600 nM in experiment [2]; 80 nM in experiment [3]; 3800 nM in experiment [6]; 3300 nM in experiment [10]; 118 nM in experiment [13]; 2200 nM in experiment [15]. For the same compound, half-maximal inhibition in experiment [16] (IC50) was put at 4600 nM. The inhibition entry in [9] and in experiment [11] was “Dose-dependent effect” in each case. Moreover, the inhibition result in experiment [17] and in [23] was “Active” each time.
